AF4-AF9 inh = inhibitors of human MLL-AF4/AF9 interaction; AlphaScreen, biotin-AF4 peptide binding to FLAG-AF9; inhibition, % at 10 µM; hit rate 0.47% among 350,000;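 active = every replicate reaching a set inhibition limit, whatever the replicate mean, cut at about 25% in these data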
Target sequence (P42568 whole entry, looked up): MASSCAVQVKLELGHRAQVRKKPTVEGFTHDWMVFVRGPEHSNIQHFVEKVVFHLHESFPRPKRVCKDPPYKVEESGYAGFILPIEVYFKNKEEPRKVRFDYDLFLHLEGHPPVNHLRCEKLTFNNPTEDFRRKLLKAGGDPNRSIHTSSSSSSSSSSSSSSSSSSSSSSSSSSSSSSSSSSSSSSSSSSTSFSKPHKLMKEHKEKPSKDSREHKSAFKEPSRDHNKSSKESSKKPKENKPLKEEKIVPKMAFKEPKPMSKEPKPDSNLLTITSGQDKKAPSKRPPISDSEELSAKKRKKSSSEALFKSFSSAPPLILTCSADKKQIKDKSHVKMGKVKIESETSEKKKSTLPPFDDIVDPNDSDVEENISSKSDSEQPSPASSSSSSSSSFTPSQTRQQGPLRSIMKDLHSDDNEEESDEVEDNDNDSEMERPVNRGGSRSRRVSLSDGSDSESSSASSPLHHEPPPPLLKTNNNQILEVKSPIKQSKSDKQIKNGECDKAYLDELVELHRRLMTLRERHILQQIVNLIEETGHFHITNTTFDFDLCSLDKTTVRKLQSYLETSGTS
S100A4 MyoIIA = blocks human S100A4 binding to myosin IIA peptide; S100A4/TAMRA-MyoIIA peptide fluorescence polarization; inhibition, % at 10.7 µM; hit rate 0.14% among 360,000; AID 652163;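 active = mean inhibition of at least 70% across replicates, with every replicate also reaching that level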
Target sequence (P26447 whole entry, looked up): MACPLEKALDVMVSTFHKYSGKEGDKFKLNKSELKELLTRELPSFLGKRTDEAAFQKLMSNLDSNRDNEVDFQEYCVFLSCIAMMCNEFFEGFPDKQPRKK
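Material: S100A4 monomer protein | Medium: HEPES pH 7.2 with CaCl2, KCl, NaCl, DTT, Triton | Reagent: Labelled myosin peptide probe, 5 nM | Doses: One dose per compound | Times: 5 min incubation before reading | Benchmarks: Neutral control DMSO, positive control TFP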
Cneo AK release = Cryptococcus neoformans lysis via adenylate kinase release; AID 651654; C. neoformans lysis, adenylate kinase release luminescence, 4 h; normalised: neutral wells 0, clomiphene wells 100; hit rate 0.2% among 360,000; lysis activity, % at 15 µM;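 active = mean lysis activity across replicates of at least 80%, whatever share of replicates individually reach that level; inactive = mean lysis activity below 80%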
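Material: C. neoformans cells; Schedule: 4 h static compound exposure, 37 °C, read 1 h post-reagent; Measured by: adenylate kinase release luminescence; Read-out: signal increase indicating cell lysis; Controls: Clomiphene as positive lysis control.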
DENV2 CPE = inhibitors of DENV2 cytopathic effect; DENV2-infected cells, cytopathic effect rescue, plate reader; hit rate 1.7% among 350,000; CPE inhibition, % at 9.99 µM; AID 651640; in the data active = CPE inhibition above about 20%, passing the limit was not always enough; tested in BHK-21 cells
Ecoli rRNA inh = inhibits bacterial ribosomal RNA function over humanized ribosomes; E. coli WT GFP vs humanized-ribosome RFP mutants, fluorescence, 24 h; active compounds read low; DMSO median 0, no signal -100; GFP signal change (wild-type ribosome), % (concentration not given with the values); hit rate 1.6% among 350,000; AID 720706;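 active = significant combined selectivity score with lowered wild-type GFP, culture density cut under 30%, mutant RFP and density less affected; inactive = any of these conditions unmet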
PfHsp90 yeast 2 = growth inhibition of yeast expressing Plasmodium Hsp90. S. cerevisiae expressing PfHsp90, BacTiter-Glo ATP, 48 h; yeast lacking PDR1 and PDR3 efflux regulators. inhibition, % at 9.4 µM. hit rate 0.32% among 310,000;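 active = every replicate shows inhibition above about 80%, whatever the replicate mean, limit read from the data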
Each line names hits and unclear results; the compound was inactive in the other large screens; ! = repeats disagree. Compounds with a hit are over-represented: about 3.2% of the library has one in this group of screens.

CN(C)CC(=O)N1[C@H](C#N)[C@H](c2ccc(C#CC3CCCC3)cc2)[C@H]1CO	none (no result: PfHsp90 yeast 2)
CCOC(=O)N1C=CC=C[C@@H]2[C@@H](N3C(=O)c4ccccc4C3=O)C(=O)N21	DENV2 CPE 63 (no result: Cneo AK release)
COc1ccc(S(=O)(=O)Nc2ccc3c(c2)C(=O)N([C@H](C)CO)C[C@H](C)[C@H](CN(C)C(=O)Nc2ccc(C(F)(F)F)cc2)OCCCC[C@H](C)O3)cc1	DENV2 CPE 76 (no result: PfHsp90 yeast 2)
COc1ccc(NC(=O)N(C)C[C@@H]2Oc3ccc(N(C)C)cc3C(=O)N([C@H](C)CO)C[C@H]2C)cc1	none (no result: PfHsp90 yeast 2)
O=C1[C@H]2[C@@H](c3ccc(F)cc3)N3C(=O)N(c4cccc(F)c4)C(=O)[C@@]3(Cc3ccc(Cl)cc3)[C@H]2C(=O)N1C1CCCCC1	DENV2 CPE 23.8
O=C(N/N=C/c1cc(Cl)cc(Cl)c1O)c1ccncc1	Ecoli rRNA inh -19 (no result: AF4-AF9 inh)
COC(=O)C1=CN(Cc2ccc(OC)cc2)C=C(C(=O)OC)C1c1cc(OC)c(OC)c(OC)c1	none (no result: AF4-AF9 inh, S100A4 MyoIIA, DENV2 CPE, Ecoli rRNA inh)
CC(C)(C)c1ccc(NC(=S)NCCc2ccccn2)cc1	Ecoli rRNA inh -41 (no result: AF4-AF9 inh, Cneo AK release)
COc1ccc(S(=O)(=O)N(C)C[C@@H]2Oc3ccc(NS(=O)(=O)c4c(C)noc4C)cc3C(=O)N([C@@H](C)CO)C[C@H]2C)cc1	none (no result: DENV2 CPE, PfHsp90 yeast 2)
O=C(NCC[C@@H]1CC[C@H](NC(=O)c2cccnc2)[C@H](CO)O1)Nc1ccc(C(F)(F)F)cc1	none (no result: PfHsp90 yeast 2)
C[C@@H]1CN([C@@H](C)CO)C(=O)c2cc(NS(=O)(=O)c3cccs3)ccc2O[C@@H](C)CCCCO[C@@H]1CN(C)CC1CCCCC1	none (no result: PfHsp90 yeast 2)
COc1ccccc1-c1ccc2c(c1)O[C@H](CN(C)C(C)=O)[C@@H](C)CN([C@@H](C)CO)S2(=O)=O	S100A4 MyoIIA 122.8 (no result: PfHsp90 yeast 2)
COc1cc(/C=N/O)ccc1OCc1ccc(Cl)cc1	none (no result: Cneo AK release, PfHsp90 yeast 2)
Cc1cc(C)n2c(NC3CCCC3)c(-c3cc4ccccc4o3)nc2n1	none (no result: Cneo AK release, PfHsp90 yeast 2)
O=S(=O)(Nc1nc2ccccc2nc1NCC1CCCO1)c1cc(Cl)ccc1Cl (configuration not stated)	Ecoli rRNA inh -27 (no result: Cneo AK release)
Cc1onc(-c2c(Cl)cccc2Cl)c1C(=O)NC1CCCCC1	none
CCCN(C)C[C@@H]1OCCCC[C@H](C)Oc2ccc(N(C)C)cc2C(=O)N([C@H](C)CO)C[C@@H]1C	DENV2 CPE 69 (no result: PfHsp90 yeast 2)
CO[C@@H]1CN(C)C(=O)c2cc(NC(C)=O)ccc2OC[C@H](C)N(S(=O)(=O)c2cn(C)cn2)C[C@H]1C	none (no result: Cneo AK release, PfHsp90 yeast 2)
CCCNC(=O)N1[C@H](CNC(=O)c2cccc(F)c2)[C@@H](c2ccccc2)[C@@H]1CO	DENV2 CPE 43 (no result: AF4-AF9 inh, S100A4 MyoIIA, PfHsp90 yeast 2)
CCCCc1c(O)nc(SCC(=O)c2ccccc2)n(-c2ccccc2C)c1=O	Ecoli rRNA inh -32
C[C@@H](NC(=O)C[C@H]1C[C@@H]2c3cc(NC(=O)C4CCOCC4)ccc3O[C@@H]2[C@H](CO)O1)c1ccccc1	AF4-AF9 inh inconclusive (no result: PfHsp90 yeast 2)
Cc1ccc(S(=O)(=O)Nc2ccc3c(c2)C(=O)N([C@H](C)CO)C[C@@H](C)[C@@H](CN(C)S(=O)(=O)c2ccc(F)cc2)O3)cc1	none (no result: Cneo AK release, PfHsp90 yeast 2)
COCC(=O)N1CC2(CN(C(C)=O)C2)c2c([nH]c3cc(OC)ccc23)[C@@H]1CO	DENV2 CPE 20 (no result: S100A4 MyoIIA, Cneo AK release, PfHsp90 yeast 2)
Cc1ccc(NC(=O)CN(C)C(=O)c2ccc(NS(=O)(=O)c3ccc4[nH]c(=O)[nH]c4c3)cc2)cc1	none
N=c1c2c(ncn1Cc1ccco1)Oc1ccc3ccccc3c1C2c1ccccc1 (configuration not stated)	none (no result: AF4-AF9 inh, S100A4 MyoIIA, Cneo AK release, DENV2 CPE, Ecoli rRNA inh)
C[C@H]1CN([C@@H](C)CO)S(=O)(=O)c2ccc(C3=CCCCC3)cc2O[C@@H]1CN(C)C	none (no result: AF4-AF9 inh, S100A4 MyoIIA, Cneo AK release, DENV2 CPE, PfHsp90 yeast 2)
COc1ccc(C)cc1NC(=O)c1cnc2scc(C)n2c1=O	DENV2 CPE inconclusive
O=C(C[C@@H]1CC[C@H]2[C@@H](COC[C@H](O)CN2C(=O)Nc2ccc(Cl)c(Cl)c2)O1)NCc1ccc(Cl)c(Cl)c1	none (no result: PfHsp90 yeast 2)
COc1ccccc1-c1ccc2c(c1)O[C@@H](CN(C)C(=O)c1cccnc1)[C@H](C)CN([C@@H](C)CO)S2(=O)=O	Cneo AK release 83.8 (no result: PfHsp90 yeast 2)
CC(=O)c1ccc(-n2ccnc2)cc1	DENV2 CPE inconclusive (no result: Cneo AK release)
CC(C)OC(=O)N(C)C[C@@H]1OCc2cn(nn2)CCCC(=O)N([C@@H](C)CO)C[C@H]1C	DENV2 CPE 36! (no result: PfHsp90 yeast 2)
CNC(=O)C[C@H]1CC[C@H]2[C@@H](COc3ccc(NC(=O)Nc4cccc(F)c4)cc3C(=O)N2C)O1	none (no result: AF4-AF9 inh, S100A4 MyoIIA, PfHsp90 yeast 2)
CCOC(=O)CCc1c(C)c2c(C)nn(-c3ccccc3)c2[nH]c1=O	DENV2 CPE 37
C[C@H]1CCCCO[C@@H](CN(C)C(=O)c2ccccc2)[C@@H](C)CN([C@@H](C)CO)C(=O)c2cc(NC(=O)Nc3ccc(F)cc3)ccc2O1	DENV2 CPE 22 (no result: PfHsp90 yeast 2)
C=CCNc1nc(C(=O)OCC(=O)NCc2ccccc2OC)cs1	DENV2 CPE 66
O=C(Nc1cc([N+](=O)[O-])ccc1O)c1ccc2c(c1)C(=O)N(Cc1ccco1)C2=O	DENV2 CPE 26
O=C(CCc1c[nH]c2ccccc12)N1CCN(c2ccc(O)cc2)CC1	Ecoli rRNA inh -29 (no result: Cneo AK release)
Cc1ccc(S(=O)(=O)N[C@@H]2CCCN(Cc3cccc(OCCO)c3)C2)cc1	Cneo AK release 85 (no result: Ecoli rRNA inh, PfHsp90 yeast 2)
COc1ccc(C(=O)N2CCNC(=O)C2CC(=O)Nc2cccc(Cl)c2Cl)cc1 (configuration not stated)	DENV2 CPE 88.8
COc1ccc(NC(=O)Nc2ccc3c(c2)C(=O)N([C@H](C)CO)C[C@@H](C)[C@H](CN(C)S(C)(=O)=O)OCCCC[C@H](C)O3)cc1	none (no result: PfHsp90 yeast 2)
CCOc1cccc(/C=C/c2ccc3cccc(O)c3n2)c1OC	Ecoli rRNA inh -37
COc1ccc2c3c([nH]c2c1)[C@@H](CO)N(S(C)(=O)=O)CC31CCN(CC2CCCC2)CC1	DENV2 CPE 54 (no result: Cneo AK release, PfHsp90 yeast 2)
CN(C)CCNc1ncnc2c1cnn2-c1ccc(Cl)cc1	DENV2 CPE 40
Cc1noc(C)c1NC(=O)Nc1ccc2c(c1)C(=O)N([C@H](C)CO)C[C@@H](C)[C@@H](CN(C)Cc1ccc(C(=O)Nc3ccccc3N)cc1)O2	none (no result: Cneo AK release, PfHsp90 yeast 2)
COCC(=O)N1CC2(CCN(S(C)(=O)=O)CC2)c2c(n(C)c3cc(OC)ccc23)[C@H]1CO	none (no result: Cneo AK release, PfHsp90 yeast 2)
CC(C)NC(=O)N(C)C[C@H]1Oc2ccc(NC(=O)CCC(F)(F)F)cc2C(=O)N([C@H](C)CO)C[C@H]1C	DENV2 CPE 71 (no result: PfHsp90 yeast 2)
Oc1ccc(N=Nc2ccc3ccccc3c2)cc1	AF4-AF9 inh 26, PfHsp90 yeast 2 108
C[C@@H]1CN([C@H](C)CO)C(=O)c2cc(NC(=O)C3CCCCC3)ccc2O[C@@H](C)CCCCO[C@H]1CN(C)S(=O)(=O)c1ccc(Cl)cc1	none (no result: PfHsp90 yeast 2)

Screening results as filed in PubChem BioAssay.
